Reference: ChEMBL document CHEMBL3352717, “Identification of the first inhibitor of the GBP1:PIM1 interaction. Implications for the development of a new class of anticancer agents against paclitaxel resistant cancer cells” (J Med Chem, 2014)
Calls of active or inactive are those of the source. The calls are words filed in the database; no cut-off is given here.

Legend:
[1] = target: T1, Interferon-induced guanylate-binding protein 1/Serine/threonine-protein kinase pim-1 (Homo sapiens) (UniProt P11309+P32455); experiment: Inhibition of GBP1 (unknown origin)-PIM1 (unknown origin) interaction at 100 nM by SPR analysis; assay type: protein assay
In short: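 Recombinant PIM1 amine-coupled (50 μg/mL in acetate pH 5.5, ~2000 RU) on an EDC/S-NHS-activated GLM chip; blank acetate-treated channel as reference. Compound co-injected with GBP1 280 nM in TBST, 30 μL/min for 120 s, 15 min dissociation. Carbonic anhydrase 280 nM was the negative control. % inhibition = RU with compound over RU with GBP1 alone; runs done at least three times.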

[2] = target: T1, Interferon-induced guanylate-binding protein 1/Serine/threonine-protein kinase pim-1 (Homo sapiens); experiment: Inhibition of GBP1 (unknown origin)-PIM1 (unknown origin) interaction by SPR analysis; assay type: protein assay
In short: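 Recombinant PIM1 (50 μg/mL in acetate buffer pH 5.5) amine-coupled to GLM chip via EDC/S-NHS (~2000 RU); compound (0.1, 1, 10, 100 nM) co-injected with GBP1 280 nM in TBST, 30 μL/min, 120 s, 15 min dissociation; DMSO 0.2% v/v. CA 280 nM negative control. % inhibition = RU with compound over GBP1-alone maximum; runs at least three times.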

[3] = target: T1, Interferon-induced guanylate-binding protein 1/Serine/threonine-protein kinase pim-1 (Homo sapiens); experiment: Inhibition of GBP1-PIM1 interaction in human SKOV3 cells at 100 nM after 3 hrs by co-immunoprecepitation method; assay type: cell-based; settings: SK-OV-3
In short: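 SKOV3 cells treated 3 h with compound; cells scraped, lysed, PIM1 immunoprecipitated (anti-IgG negative control); co-precipitated GBP1 detected by Western blot with anti-GBP1 (67 kD band, antibodies 1:200 in 5% milk–TBST). Bands quantified by densitometry; DMSO vehicle control.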

T1 sequence (P11309 whole entry, looked up): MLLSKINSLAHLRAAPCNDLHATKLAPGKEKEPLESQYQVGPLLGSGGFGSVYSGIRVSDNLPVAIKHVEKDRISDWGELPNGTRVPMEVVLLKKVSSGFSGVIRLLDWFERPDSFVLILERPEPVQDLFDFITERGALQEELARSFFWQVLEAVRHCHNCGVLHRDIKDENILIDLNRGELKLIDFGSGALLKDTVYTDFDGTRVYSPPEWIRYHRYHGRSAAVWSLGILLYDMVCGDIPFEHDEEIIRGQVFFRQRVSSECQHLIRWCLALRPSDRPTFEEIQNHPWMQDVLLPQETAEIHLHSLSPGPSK
T1 sequence (P32455 whole entry, looked up): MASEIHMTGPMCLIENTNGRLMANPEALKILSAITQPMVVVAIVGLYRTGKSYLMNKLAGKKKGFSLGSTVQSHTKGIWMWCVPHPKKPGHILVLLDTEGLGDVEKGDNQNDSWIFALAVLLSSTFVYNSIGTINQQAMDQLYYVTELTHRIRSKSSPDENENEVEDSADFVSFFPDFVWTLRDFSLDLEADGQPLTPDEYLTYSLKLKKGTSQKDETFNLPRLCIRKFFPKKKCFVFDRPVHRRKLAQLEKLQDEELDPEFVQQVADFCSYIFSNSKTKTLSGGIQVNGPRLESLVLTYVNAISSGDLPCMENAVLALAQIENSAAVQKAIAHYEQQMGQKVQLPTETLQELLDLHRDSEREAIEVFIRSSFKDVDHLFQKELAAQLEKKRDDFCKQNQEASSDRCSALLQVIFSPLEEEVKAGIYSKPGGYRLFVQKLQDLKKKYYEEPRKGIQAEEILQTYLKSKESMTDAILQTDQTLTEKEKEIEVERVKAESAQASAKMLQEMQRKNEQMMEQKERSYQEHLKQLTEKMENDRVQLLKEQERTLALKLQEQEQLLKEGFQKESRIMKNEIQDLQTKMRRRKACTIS

inhibition [1] | Compound | inhibition [2] | inhibition [3]
inactive | O=C1OCC2=C1C(c1ccccc1)c1cc3c(cc1N2CCO)OCCO3 (configuration not stated) |  | 
inactive | COc1cccc(C2C3=C(COC3=O)N(CCO)c3cc4c(cc32)CCC4)c1 (configuration not stated) |  | 
10% | COc1cccc(C2C3=C(COC3=O)N(CCO)c3cc(OC)c(OC)cc32)c1 (configuration not stated) |  | 
10% | COc1cc2c(cc1OC)N(CCO)C1=C(C(=O)OC1)C2c1cc(OC)c(OC)c(OC)c1 (configuration not stated) |  | 
inactive | COc1cc2c(cc1OC)N(CCO)C1=C(C(=O)OC1)C2c1ccccc1 (configuration not stated) |  | 
inactive | COc1ccc(C2C3=C(COC3=O)N(CCO)c3cc4c(cc32)OCCO4)cc1 (configuration not stated) |  | 
inactive | COc1cccc(C2C3=C(COC3=O)N(CCO)c3cc4c(cc32)OCCO4)c1 (configuration not stated) |  | 
inactive | COc1cc(C2C3=C(COC3=O)N(CCO)c3cc4c(cc32)OCCO4)cc(OC)c1O (configuration not stated) |  | 
inactive | O=C1OCC2=C1C(c1ccc(Cl)c(Cl)c1)c1cc3c(cc1N2CCO)CCC3 (configuration not stated) |  | 
inactive | COc1ccc(C2C3=C(COC3=O)N(CCO)c3cc4c(cc32)CCC4)cc1 (configuration not stated) |  | 
10% | CCc1ccc2c(c1)N(CCO)C1=C(C(=O)OC1)C2c1cccc(Cl)c1 (configuration not stated) |  | 
inactive | CCc1ccc2c(c1)N(CCO)C1=C(C(=O)OC1)C2c1cccc(Br)c1 (configuration not stated) |  | 
10% | COc1cc2c(cc1OC)N(CCO)C1=C(C(=O)OC1)C2c1cccc(Br)c1 (configuration not stated) |  | 
inactive | COc1cc(C2C3=C(COC3=O)N(CCO)c3cc4c(cc32)CCC4)cc(OC)c1O (configuration not stated) |  | 
inactive | COc1ccc2c(c1)N(CCO)C1=C(C(=O)OC1)C2c1ccc(OC)c(OC)c1 (configuration not stated) |  | 
inactive | O=C1OCC2=C1C(c1ccc(Cl)c(Cl)c1)c1cc3c(cc1N2CCO)OCCO3 (configuration not stated) |  | 
inactive | CCc1ccc2c(c1)N(CCO)C1=C(C(=O)OC1)C2c1ccc(Cl)c(Cl)c1 (configuration not stated) |  | 
10% | COc1ccc2c(c1)N(CCO)C1=C(C(=O)OC1)C2c1cccc(Br)c1 (configuration not stated) |  | 
inactive | O=C1OCC2=C1C(c1cccc(Br)c1)c1cc3c(cc1N2CCO)CCC3 (configuration not stated) |  | 
10% | COc1ccc(C2C3=C(COC3=O)N(CCO)c3cc(OC)ccc32)cc1 (configuration not stated) |  | 
10% | COc1ccc(C2C3=C(COC3=O)N(CCO)c3cc(OC)c(OC)cc32)cc1OC (configuration not stated) |  | 

inhibition [1] | Compound | inhibition [2] | inhibition [3]
inactive | CCc1ccc2c(c1)N(CCO)C1=C(C(=O)OC1)C2c1cc(OC)c(OC)c(OC)c1 (configuration not stated) |  | 
inactive | O=C1OCC2=C1C(c1cccc(Cl)c1)c1cc3c(cc1N2CCO)CCC3 (configuration not stated) |  | 
inactive | CCc1ccc2c(c1)N(CCO)C1=C(C(=O)OC1)C2c1ccccc1 (configuration not stated) |  | 
inactive | COc1cc(C2C3=C(COC3=O)N(CCO)c3cc4c(cc32)OCCO4)cc(OC)c1OC (configuration not stated) |  | 
inactive | COc1cccc(C2C3=C(COC3=O)N(CCO)c3cc4c(cc32)OCO4)c1 (configuration not stated) |  | 
inactive | COc1ccc(C2C3=C(COC3=O)N(CCO)c3cc4c(cc32)OCCO4)cc1OC (configuration not stated) |  | 
inactive | O=C1OCC2=C1C(c1ccccc1)c1cc3c(cc1N2CCO)CCC3 (configuration not stated) |  | 
inactive | COc1ccc(C2C3=C(COC3=O)N(CCO)c3cc4c(cc32)OCO4)cc1 (configuration not stated) |  | 
inactive | COc1ccc(C2C3=C(COC3=O)N(CCO)c3cc4c(cc32)OCO4)cc1OC (configuration not stated) |  | 
inactive | COc1cc2c(cc1OC)N(CCO)C1=C(C(=O)OC1)C2c1ccc(Cl)c(Cl)c1 (configuration not stated) |  | 
inactive | O=C1OCC2=C1C(c1ccccc1)c1cc3c(cc1N2CCO)OCO3 (configuration not stated) |  | 
10% | COc1ccc2c(c1)N(CCO)C1=C(C(=O)OC1)C2c1cc(OC)c(OC)c(OC)c1 (configuration not stated) |  | inactive
inactive | O=C1OCC2=C1C(c1cccc(Cl)c1)c1cc3c(cc1N2CCO)OCCO3 (configuration not stated) |  | 
10% | COc1cc2c(cc1OC)N(CCO)C1=C(C(=O)OC1)C2c1cccc(Cl)c1 (configuration not stated) |  | 
inactive | COc1ccc(C2C3=C(COC3=O)N(CCO)c3cc4c(cc32)CCC4)cc1OC (configuration not stated) |  | 
inactive | O=C1OCC2=C1C(c1cccc(Cl)c1)c1cc3c(cc1N2CCO)OCO3 (configuration not stated) |  | 
inactive | COc1ccc(C2C3=C(COC3=O)N(CCO)c3cc(OC)c(OC)cc32)cc1 (configuration not stated) |  | 
10% | COc1cccc(C2C3=C(COC3=O)N(CCO)c3cc(OC)ccc32)c1 (configuration not stated) |  | 
inactive | COc1cc(C2C3=C(COC3=O)N(CCO)c3cc4c(cc32)OCO4)cc(OC)c1O (configuration not stated) |  | 
inactive | O=C1OCC2=C1C(c1cccc(Br)c1)c1cc3c(cc1N2CCO)OCCO3 (configuration not stated) |  | 

Compound | inhibition [1] | inhibition [2] | inhibition [3]
COc1cc(C2C3=C(COC3=O)N(CCO)c3cc4c(cc32)OCO4)cc(OC)c1OC (configuration not stated) | inactive |  | 
COc1ccc2c(c1)N(CCO)C1=C(C(=O)OC1)C2c1ccccc1 (configuration not stated) | 65% | Dose-dependent effect | Active
COc1cc(C2C3=C(COC3=O)N(CCO)c3cc4c(cc32)CCC4)cc(OC)c1OC (configuration not stated) | inactive |  | 
